Not all results are given here.
Apaf1 activ – activators of human Apaf-1 apoptosome, primary screen, biochemical, DEVD-Rh110 fluorescence, uHTS. Apaf-1 apoptosome caspase-3 activation; active compounds read low. activity change, negative = activation, % at 20 µM. 330,000 tested, 0.31% active. AID 489031, 2010;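 active = activity change at or below -40% at 20 µM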
Target sequence (O14727 whole entry, looked up): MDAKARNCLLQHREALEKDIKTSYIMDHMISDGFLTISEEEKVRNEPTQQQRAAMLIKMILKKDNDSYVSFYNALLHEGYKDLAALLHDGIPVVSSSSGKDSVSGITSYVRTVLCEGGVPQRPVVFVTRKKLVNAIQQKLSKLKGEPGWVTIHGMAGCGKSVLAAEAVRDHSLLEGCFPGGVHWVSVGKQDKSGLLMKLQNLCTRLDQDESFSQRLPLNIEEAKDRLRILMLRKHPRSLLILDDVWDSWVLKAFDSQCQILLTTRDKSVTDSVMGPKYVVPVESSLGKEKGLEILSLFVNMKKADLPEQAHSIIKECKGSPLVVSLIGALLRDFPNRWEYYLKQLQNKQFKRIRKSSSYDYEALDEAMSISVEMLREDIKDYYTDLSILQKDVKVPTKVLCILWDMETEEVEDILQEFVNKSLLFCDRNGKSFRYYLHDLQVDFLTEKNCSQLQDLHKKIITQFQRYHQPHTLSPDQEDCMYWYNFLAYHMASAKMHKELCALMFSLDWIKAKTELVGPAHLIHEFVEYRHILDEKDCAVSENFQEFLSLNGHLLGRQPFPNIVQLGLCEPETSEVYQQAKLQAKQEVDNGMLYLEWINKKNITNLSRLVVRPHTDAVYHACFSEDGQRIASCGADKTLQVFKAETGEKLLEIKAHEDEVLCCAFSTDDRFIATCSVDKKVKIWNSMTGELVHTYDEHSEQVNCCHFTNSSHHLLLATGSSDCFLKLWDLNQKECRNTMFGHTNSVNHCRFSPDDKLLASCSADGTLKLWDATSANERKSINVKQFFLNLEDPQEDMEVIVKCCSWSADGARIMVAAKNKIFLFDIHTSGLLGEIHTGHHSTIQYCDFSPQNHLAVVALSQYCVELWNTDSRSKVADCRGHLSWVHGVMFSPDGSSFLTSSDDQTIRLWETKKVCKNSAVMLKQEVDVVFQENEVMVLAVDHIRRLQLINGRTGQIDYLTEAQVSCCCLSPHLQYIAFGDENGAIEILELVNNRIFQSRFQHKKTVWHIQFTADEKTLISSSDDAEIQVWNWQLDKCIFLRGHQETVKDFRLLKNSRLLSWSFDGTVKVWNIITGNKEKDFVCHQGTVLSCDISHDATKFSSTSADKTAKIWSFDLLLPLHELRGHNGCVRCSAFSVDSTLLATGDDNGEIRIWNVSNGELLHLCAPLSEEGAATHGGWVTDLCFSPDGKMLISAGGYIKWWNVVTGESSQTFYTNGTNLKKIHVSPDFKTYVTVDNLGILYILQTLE
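Schedule: 30 min preincubation, 50 min reaction, room temperature / System: biochemical Apaf-1 apoptosome reconstitution / Medium: 20 mM HEPES pH 7.5 with CHAPS, BSA / Evaluation: Caspase-3 cleavage activity downstream of Apaf-1 activation / Detection: Caspase-3-released Rh110 fluorescence, 540 nm emission, 480 nm excitation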
Rh110 act interf – Rh110 fluorescence interference by putative Apaf-1 activators, confirmation, artefact control for Apaf-1 activator project, biochemical, 20 µM. shares compounds with Apaf1 activ. quenched caspase reaction, Ex480/Em540. fluorescence interference (activity change), % at 20 µM, hits read low. 980 tested, under 10 active. AID 504616, 2011;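 active = mean activity change at or below -40% when tested at 20 µM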
Apaf-1 act conf – Apaf-1 activators, single-dose retest, confirmation, biochemical, fluorescence, DEVD-Rh110, 20 µM; activity change, negative = activation, % at 20 µM; shares compounds with Apaf1 activ; reconstituted apoptosome caspase-3 activity; active compounds read low; 980 tested, 5% active;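 active = mean activity change at or below -40%, meaning activation of 40% or more, at 20 µM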
Apaf1 act interf – fluorescence interference of Apaf-1 activator hits, dose response, artefact control for Apaf-1 activator project. shares compounds with Apaf1 activ. fluorescence interference counterscreen, Apaf-1 activator assay. EC50, µM. 55 tested, under 10 active. AID 588592, 2011; call rule not given here
Large screens that a line does not name were inactive (follow-up assays come after a bar, where shown).

COc1ccc(N=CC2=C(Nc3ccc(OC)cc3)c3c(C)nn(-c4ccccn4)c3CC2)cc1	none
CCN1CCN(c2ccc(S(=O)(=O)N3CCCCC3)cc2NC(=O)COc2ccc(Cl)c(C)c2)CC1	none
O=C(NCCCN1CCc2ccccc2C1)C1CCN(c2nnc(-n3cccc3)s2)CC1	none
COc1ccc(-c2cc(-c3ccc(F)cc3)nc(N3CCN(C)CC3)n2)cc1	none
CCN(C(=S)Nc1cccnc1)c1cccc2ccccc12	none
CCN(CC)c1ccc(N=Cc2ccccc2[N+](=O)[O-])cc1	none
CCOc1ccc(S(=O)(=O)N(CC(=O)N2CCc3ccccc32)Cc2ccco2)cc1	Apaf1 activ -307.1 | Rh110 act interf inactive | Apaf-1 act conf inactive
COCCN(Cc1ccccc1)C(=O)C1CCN(S(=O)(=O)c2ccc3c(c2)OCCO3)CC1	none
CCN1CCN(Cc2ccc(NC(=O)c3ccc(C)c(NC(=O)C(=O)c4c[nH]c5ccccc45)c3)cc2C(F)(F)F)CC1	none
Cc1ccc(-n2c(SCC(=O)Nc3cc(C)on3)nc3c([nH]c4ccccc43)c2=O)cc1	none
CCc1cccc2c(C#N)cn(CCOc3ccccc3OC)c12	Apaf1 activ -104 | Rh110 act interf inactive | Apaf-1 act conf inactive
Cc1cc(C(=O)OCC(=O)NC(=O)c2cccn2C)c2ccccc2n1	Apaf1 activ -127 | Rh110 act interf inactive | Apaf-1 act conf inactive
CC1(C)C=C2C(=NN(c3ccccc3)C(N)=C2C#N)CO1	none
CC1=NN(c2ccccc2)C(=O)/C1=C/c1ccc[nH]1	Apaf1 activ -138 | Rh110 act interf inactive | Apaf-1 act conf inactive
CCN(c1ccccc1)S(=O)(=O)c1ccc(Cl)c(NC(=O)Nc2ccc(Cl)cc2C#N)c1	none
CCCC[n+]1ccn(C2=C([O-])c3ccccc3C(=O)/C2=N\S(=O)(=O)c2ccccc2)c1	none
Cc1ccc(S(=O)(=O)Nc2ccc3c(c2)CC(=O)N([C@H](C)CO)C[C@@H](C)[C@H](CN(C)Cc2ccc(-c4ccccc4)cc2)O3)cc1	none
COc1ccc(C(C)(C)C)cc1NC(=O)CNc1cccc2ccccc12	none
COc1ccc(NC(=S)Nc2cccc3cnccc23)cc1	none
O=C(CN1CCc2cc3c(cc2C1)OCCCO3)Nc1cccc([N+](=O)[O-])c1	none
CC1CCN(C2=C(NS(=O)(=O)c3ccccc3)C(=O)c3ccccc3C2=O)CC1	none
O=C(Nc1ccccc1C(=O)Nc1cccnc1)c1ccccc1	Apaf1 activ -166 | Rh110 act interf inactive | Apaf-1 act conf inactive
CCC1CCc2sc(C(=O)NCC(c3ccccc3OC)N3CCCC3)cc2C1 (centres undefined)	none
O=C1c2ccccc2C(O)N1Cc1cccs1 (centres undefined)	Apaf1 activ -41 | Rh110 act interf inactive | Apaf-1 act conf inactive
O=C1C2=C(c3ccccc31)[N+](=O)C1CCCCC1N2[O-] (centres undefined)	none
C=C(C)C(=O)Nc1cccc(C2=NOC3(C2)C[C@H](C(N)=O)N(C(=O)COc2ccc(Cl)cc2)C3)c1 (some centres undefined)	Apaf1 activ -344 | Rh110 act interf inactive | Apaf-1 act conf -127 | Apaf1 act interf inactive
CCOC(=O)c1ccc(NC(=O)c2nn(C)cc2Br)cc1	Apaf1 activ -148 | Rh110 act interf inactive | Apaf-1 act conf inactive
COC(=O)c1ccc2c(=O)n(CCCCCC(=O)N3CCN(c4ccccc4)CC3)c(=O)[nH]c2c1	none
Cc1cc(=O)n(-c2ccc3ccccc3n2)[nH]1	none
O=C(N/N=C/c1ccc(-c2ccccc2[N+](=O)[O-])o1)c1cccnc1	none
COc1ccc(/C=N/Nc2cc(N3CCCC3)nc(N3CCCC3)n2)cc1	none
CN1CCc2cccc3c2[C@H]1Cc1ccc(O)c(O)c1-3	none
CN(C)CCCNc1cc(O)c2ncccc2c1	none
COc1ccc(/C=C2/C(=O)N(c3ccccc3)N=C2C)cc1Br	none
Cc1cccc(NC(=O)CN2CCN(C(=O)c3oc4c(Cl)cccc4c3C)CC2)c1C	none
Cc1ccc2c(c1)c1ccc3c(c1n2C)C(=O)C=CC3=O	none
O=C(NC1=C(Nc2ccc(F)cc2)C(=O)c2ccccc2C1=O)c1ccc(Cl)cc1	none
Cc1cc(NC(=O)CSCC(=O)Nc2ccc(C)c(C)c2)no1	none
CC(=O)c1cccc(CN2CCN(C3CCCC3)C(CCO)C2)c1 (centres undefined)	Apaf1 activ -300 | Rh110 act interf inactive | Apaf-1 act conf inactive
C[C@@]12CCC=C[C@H]1[C@H](c1ccc3ccccc3c1Br)N(Cc1ccccc1)C2=O	none
CCCOc1ccc(C2C(C(=O)c3ccco3)=C(O)C(=O)N2CCN2CCOCC2)cc1OC (centres undefined)	Apaf1 activ -492
NC1=NC[C@H](Cc2ccccc2)N1CCCCC1CCCCC1	none
Cc1cccc(C)c1NC(=O)CN1CCN(CCCC(c2ccc(F)cc2)c2ccc(F)cc2)CC1	none
COc1cccc(N2CCN(C(=O)c3ccc(=O)oc3)CC2C)c1 (centres undefined)	Apaf1 activ -332 | Rh110 act interf inactive | Apaf-1 act conf inactive
O=C(NC1CCS(=O)(=O)C1)Oc1ccccc1 (centres undefined)	none
CCC(=O)NC1=C(Cl)C(=O)C(NC(=O)CC)=C(Cl)C1=O	none
COc1ccc(C(=O)Nc2ccc3c(c2)C(=O)c2ccccc2C3=O)cc1OC	Apaf1 activ -507 | Rh110 act interf inactive | Apaf-1 act conf inactive | Apaf1 act interf inactive
COc1ccc(Br)cc1C1CC(=O)N2CN(C)CSC2=C1C#N (centres undefined)	none
CCOC(=O)c1c2c(n(C)c1C)C(=O)C(=O)c1ccc(Br)cc1-2	none
Cc1ccc(C(C[N+](=O)[O-])c2c(C)[nH]n(-c3ccccc3)c2=O)cc1 (centres undefined)	none
COc1ccc(CCN2C(=O)c3[nH]nc(-c4ccccc4O)c3C2c2cccc(Cl)c2)cc1 (centres undefined)	none
Cc1[nH]n(-c2ccccc2)c(=O)c1C(C[N+](=O)[O-])c1ccc(Cl)cc1 (centres undefined)	none
CC(=O)c1cccc(NC(=O)CSc2ccc(-c3ccco3)nn2)c1	none
